# Measurements taken from PubChem BioAssay.
# Activity calls are given as the source filed them.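 Rule for the calls, unless noted: active = GFP response above 150% of the DMSO level; inconclusive = fewer than 70 events counted for a yeast strain; inactive = the rest.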
# Experiments:
# [1] = RPL19A-GFP modulators, yeast TOR pathway, confirmation, cell-based, S. cerevisiae, flow cytometry, cherry picks, mother/daughter gates (AID 2270;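 active = GFP response below 50% of the DMSO control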); settings: S. cerevisiae RPL19A-GFP strain, 3 h, at 10 µM, stronger effect = lower value, 100 = same GFP as DMSO wells
# [2] = LAP4-GFP expression modulators in yeast, confirmation, cell-based, cherry picks, flow cytometry, mother/daughter gates (AID 2271;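 active = GFP response above 150% of the DMSO control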;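 note: ratio of sample to DMSO plate mean so 100% equals DMSO level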); settings: S. cerevisiae LAP4-GFP strain, 3 h, at 10 µM, stronger effect = higher value, 100 means same as DMSO control
# Outline: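 Test system: GFP-fusion yeast strain / Amount: 0.2 OD600 cells / Buffer or medium: SC medium / Dosing: 10 µM single dose / Incubation: compound exposure 3 h at 30 °C, end-over-end rotation / Detection: HT flow cytometry, GFP fluorescence channel / Evaluation: median GFP fluorescence as percent of plate-mean DMSO wells / Control set: DMSO-only negative wells, rapamycin 400 ng/mL positive wells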
# [3] = modulators of MEP2-GFP levels in yeast, confirmation, S. cerevisiae, flow cytometry GFP, cherry picks (AID 2272;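 active = GFP response above 150% of the DMSO control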;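 note: ratio of well signal to plate DMSO mean so 100% equals DMSO level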); settings: S. cerevisiae MEP2-GFP strain, 3 h, at 10 µM, stronger effect = higher value
# [4] = AGP1-GFP expression modulators, hit retest, confirmation, cell-based, flow cytometry, S. cerevisiae, cherry picks (AID 2273);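 note: median GFP channel fluorescence over the whole cell population gate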; settings: S. cerevisiae AGP1-GFP strain, 3 h, at 10 µM
# [5] = modulators of CIT2-GFP expression in yeast, confirmation, S. cerevisiae, GFP fusion, cherry picks, mother/daughter gates (AID 2274); settings: S. cerevisiae CIT2-GFP strain, flow cytometry, 3 h, at 10 µM, stronger effect = higher value
# [6] = measured here: daughter cell gate
# [7] = measured here: mother cell gate
# [8] = measured here: daughter cell gate response
# [9] = measured here: mother cell gate response
Compound,GFP response vs DMSO [1],"GFP response vs DMSO [1, 6]","GFP response vs DMSO [1, 7]",GFP response relative to DMSO [2],"GFP response relative to DMSO [2, 8]","GFP response relative to DMSO [2, 9]",GFP response vs DMSO [3],"GFP response, % of DMSO [4]","GFP response, % of DMSO [5]","GFP response, % of DMSO [5, 6]","GFP response, % of DMSO [5, 7]"
CCSc1nnc(NC(=O)c2nc(S(=O)(=O)Cc3ccc(F)cc3)ncc2Cl)s1,102% (inactive),99%,103%,103% (inactive),108%,103%,104% (inactive),102% (inactive),112% (inactive),110%,113%
O=C(Nc1ccccc1O)c1ccccc1O,95.8% (inactive),96.4%,94.2%,96.5% (inactive),96%,95.4%,106% (inactive),103% (inactive),101% (inactive),103%,100%
COc1cc(NC(=O)c2oc3ccccc3c2C)ccc1NC(=O)c1ccco1,98% (inactive),97.8%,98.4%,97.7% (inactive),99%,100%,110% (inactive),102% (inactive),98.6% (inactive),97.6%,99.3%
CC(=O)Nc1ccc(NC(=O)c2oc3cc(C)c(C)cc3c2C)cc1,99% (inactive),96.4%,99.4%,99.2% (inactive),99.2%,98.3%,102% (inactive),102% (inactive),101% (inactive),99.1%,98.5%
CC(C)c1nc2ccccn2c1NC1CCCCC1,101% (inactive),98.4%,98%,97.9% (inactive),99.2%,98.3%,100% (inactive),102% (inactive),101% (inactive),103%,101%
CCOC(=O)c1c(C)oc2c1c(C(c1cccnc1)N1CCOCC1)c(O)c1ccccc12 (centres undefined),95% (inactive),98.5%,89.6%,203% (active),199%,188%,124% (inactive),104% (inactive),97.8% (inactive),109%,86.3%
Cc1ccn2c(NC3CCCCC3)c(C(C)C)nc2c1,99.4% (inactive),99.4%,99.2%,101% (inactive),101%,100%,100% (inactive),100% (inactive),101% (inactive),103%,101%
Cc1nn(Cc2c(Cl)cccc2Cl)c(C)c1NC(=O)c1sc2ccccc2c1Cl,94.8% (inactive),95.7%,95.8%,95.3% (inactive),93.6%,98.5%,99.5% (inactive),108% (inactive),104% (inactive),100%,106%
CCCCC(=O)NNC(=S)NC(=O)c1ccc(C)cc1,116% (inactive),111%,111%,249% (active),204%,233%,134% (inactive),100% (inactive),119% (inactive),114%,110%
CC1(C)CCN2CCC(C)(C)c3c(O)ccc1c32,105% (inactive),105%,107%,115% (inactive),123%,115%,139% (inactive),101% (inactive),121% (inactive),123%,119%
O=C(Nc1ccc(NC(=O)c2cc3ccccc3o2)cc1)c1ccc2c(c1)OCCO2,103% (inactive),101%,102%,97% (inactive),95.9%,97.3%,103% (inactive),98.6% (inactive),105% (inactive),99.2%,107%
COc1ccc(-c2nnc(NC(=O)c3ccc([N+](=O)[O-])o3)o2)c(OC)c1,101% (inactive),100%,101%,95.4% (inactive),92.8%,96.1%,100% (inactive),98% (inactive),105% (inactive),105%,103%
CCCCc1[nH]nc2c1C1(C(=O)N(CC)c3ccccc31)C(C#N)=C(N)O2 (centres undefined),105% (inactive),101%,103%,98.2% (inactive),97.5%,98.4%,101% (inactive),106% (inactive),102% (inactive),97.4%,95.6%
CC1(C(=O)OCc2cc(=O)n3cc(Br)ccc3n2)CC1(Cl)Cl (centres undefined),92.5% (inactive),89.9%,93.8%,133% (inactive),123%,139%,94.4% (inactive),103% (inactive),88.5% (inactive),87.3%,88.8%
COc1cccc(NC(=O)/C=C/c2ccc([N+](=O)[O-])cc2)c1,96% (inactive),97.6%,93.2%,102% (inactive),101%,104%,109% (inactive),95.7% (inactive),88.6% (inactive),90.2%,88.2%
Nc1nc(SCC(=O)Nc2cc(C(F)(F)F)ccc2N2CCOCC2)n[nH]1,99% (inactive),99.9%,97.9%,101% (inactive),101%,98.3%,105% (inactive),101% (inactive),99.7% (inactive),99.1%,98.5%
O=C1ON=C(c2ccccc2)/C1=C/c1ccco1,95.8% (inactive),86.4%,85.2%,169% (active),137%,161%,141% (inactive),89.2% (inactive),83.5% (inactive),92.7%,70%

Compound,GFP response vs DMSO [1],"GFP response vs DMSO [1, 6]","GFP response vs DMSO [1, 7]",GFP response relative to DMSO [2],"GFP response relative to DMSO [2, 8]","GFP response relative to DMSO [2, 9]",GFP response vs DMSO [3],"GFP response, % of DMSO [4]","GFP response, % of DMSO [5]","GFP response, % of DMSO [5, 6]","GFP response, % of DMSO [5, 7]"
CSC1=NS(=O)(=O)c2c(C)nn(C)c2S1,88.7% (inactive),91%,85.8%,156% (active),159%,152%,110% (inactive),104% (inactive),84.7% (inactive),90.5%,78.1%
O=C(NCc1ccccn1)c1cc(-c2ccc(Cl)cc2)oc1C(F)(F)F,99.5% (inactive),98.4%,99.8%,103% (inactive),106%,102%,100% (inactive),99.4% (inactive),102% (inactive),98.1%,101%
Cc1ccc(C)c(NC(=O)c2ccccc2O)c1,98.5% (inactive),97%,97.8%,108% (inactive),99%,112%,101% (inactive),97.3% (inactive),93.1% (inactive),95.8%,96%
CCOc1ccccc1-c1noc(CCC(=O)Nc2cccnc2)n1,98.4% (inactive),99%,99.2%,107% (inactive),105%,110%,111% (inactive),106% (inactive),110% (inactive),108%,112%
Cc1ccc(C(C[N+](=O)[O-])Sc2ccc(N)cc2)cc1 (centres undefined),95.6% (inactive),98.4%,94.8%,135% (inactive),133%,140%,109% (inactive),89.6% (inactive),98.3% (inactive),103%,95%
Cc1cccc(CSc2cccc3cccnc23)c1,92.3% (inactive),91.3%,92.1%,130% (inactive),125%,132%,97.2% (inactive),89.1% (inactive),88.9% (inactive),90.5%,85.9%
N#C/C(=C\c1ccccn1)c1nc2ccccc2s1,170% (inactive),158%,172%,584% (active),464%,589%,1020% (active),205% (active),506% (active),433%,496%
O=C1Nc2ccc(Br)cc2/C1=C/C1CC=CCC1 (centres undefined),106% (inactive),100%,105%,131% (inactive),122%,135%,133% (inactive),111% (inactive),108% (inactive),108%,104%
CCCCC1OC23CCCCC2C(C#N)(C(=N)O3)C1(C#N)C#N (centres undefined),101% (inactive),100%,96.8%,118% (inactive),117%,111%,176% (active),103% (inactive),119% (inactive),103%,98.7%
Cc1[nH]n(-c2ncc(-c3ccccc3)s2)c(=O)c1C(c1ccc(Cl)cc1)C(C#N)C#N (centres undefined),94.5% (inactive),98.1%,91.6%,156% (active),136%,159%,106% (inactive),100% (inactive),95.8% (inactive),101%,89.3%
Cc1c(Cc2ccccc2)c(NCCN(C)C)n2c(nc3ccccc32)c1C#N,116% (inactive),45.5%,99%,249% (active),167%,218%,187% (active),143% (inactive),116% (inactive),135%,92.8%
Cc1nnc(N2C(=O)c3cccc4cccc(c34)C2=O)s1,94.9% (inactive),93.3%,94.4%,96.5% (inactive),94.4%,96.4%,106% (inactive),100% (inactive),101% (inactive),101%,102%
CS(=O)(=O)c1nc(-c2ccccc2)cc(C(F)(F)F)n1,102% (inactive),105%,95.9%,192% (active),179%,189%,146% (inactive),102% (inactive),95.2% (inactive),101%,86.9%
COc1ccccc1C(=O)NNC(=S)NC(=O)c1cccs1,116% (inactive),126%,107%,225% (active),181%,202%,128% (inactive),89.6% (inactive),121% (inactive),124%,108%
CC1(C)CC(=O)C2=C(C1)OC1=C(C(=O)CC(C)(C)C1)C2c1ccc(O)cc1O,104% (inactive),105%,99.8%,143% (inactive),139%,143%,97.8% (inactive),96.3% (inactive),95.2% (inactive),103%,89.1%
Cc1cccc(N2C(=O)C(Cl)=C(Nc3c(C)n(C)n(-c4ccccc4)c3=O)C2=O)c1C,102% (inactive),102%,103%,103% (inactive),104%,104%,104% (inactive),103% (inactive),99.3% (inactive),100%,98%
COc1ccc(/C=N/NC(=O)C2(C)NC(C)(C)Cc3ccccc32)cc1 (centres undefined),94.4% (inactive),94.9%,95.3%,96.7% (inactive),97.6%,96.1%,96.2% (inactive),99.7% (inactive),99.7% (inactive),99.1%,98.5%
